Measurements pooled from the literature.
Compare with care: the assays were run in different laboratories.
Cell line: BEAS-2B
Effect on: cell growth or viability
Method: MTT

OC1CCN(c2ccc(/C=N/NC(=S)Nc3cccc(Cl)c3Cl)cc2)CC1 — IC50 (24 h): 16.9 µM
C[C@H]1[C@H](C)CC[C@]2(C(=O)O)CC[C@]3(C)C(=CC[C@@H]4[C@@]5(C)CC[C@H](O)C(C)(C)[C@@H]5CC[C@]43C)[C@H]12 — IC50 (24 h): 16 µM
C/C(=N\C(=O)/N=C(\C)c1c(O)c2ccccc2oc1=O)c1c(O)c2ccccc2oc1=O — IC50 (48 h): 21.9 µM
OC1CCN(c2ccc(/C=N/NC(=S)NCCc3ccccc3)cc2)CC1 — IC50 (24 h): 15 µM
Cc1cc(Cn2ccnc2)nn1C — IC50 (24 h): > 800 µM
CC(=O)c1c(O)c2ccccc2oc1=O — IC50 (48 h): 28.9 µM
OC1CCN(c2ccc(/C=N/NC(=S)NCc3ccccc3)cc2)CC1 — IC50 (24 h): 12.6 µM
CCOC(=O)c1cc(C)n(Cn2cnc3ccccc32)n1 — IC50 (24 h): 422 µM
COc1cccc2c1C(=O)c1c(O)c3c(c(O)c1C2=O)C[C@@](O)(C(=O)CO)C[C@@H]3O[C@H]1C[C@H](N)[C@H](O)[C@H](C)O1 — IC50 (24 h): > 100 µM
C/C(=N\NC(=O)/N=C(\C)c1c(O)c2ccccc2oc1=O)c1c(O)c2ccccc2oc1=O — IC50 (48 h): 50.3 µM
Cc1cc(C)n(Cn2ccnc2)n1 — IC50 (24 h): 339 µM
OC1CCN(c2ccc(/C=N/NC(=S)NC3CCCCC3)cc2)CC1 — IC50 (24 h): 14.5 µM
C/C(=N\C(=S)/N=C(\C)c1c(O)c2ccccc2oc1=O)c1c(O)c2ccccc2oc1=O — IC50 (48 h): 9.01 µM
Cc1cc(C)n(Cn2cnc3ccccc32)n1 — IC50 (24 h): 739 µM
